Measured values as given in ChEMBL document CHEMBL1133577, “Design and synthesis of piperazine-based matrix metalloproteinase inhibitors” (J Med Chem, 2000).

Key:
Matrilysin = molecular target: T1, Matrilysin (Homo sapiens, UniProt P09237); assay: In vitro inhibitory activity against matrix metalloprotease-7 (MMP-7)
T1 sequence (P09237 whole entry): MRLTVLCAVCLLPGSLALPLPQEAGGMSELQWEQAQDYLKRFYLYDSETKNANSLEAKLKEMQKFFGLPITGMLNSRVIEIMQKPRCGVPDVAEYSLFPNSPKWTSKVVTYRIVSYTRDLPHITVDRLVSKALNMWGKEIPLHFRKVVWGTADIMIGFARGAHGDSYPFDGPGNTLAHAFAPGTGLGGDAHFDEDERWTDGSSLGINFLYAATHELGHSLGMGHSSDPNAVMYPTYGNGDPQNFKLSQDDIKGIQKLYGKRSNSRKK
Procedure, shortened: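 MMP-7 supplied as active enzyme. It was incubated with 8 µM […] in 50 mM Tris-HCl pH 7.5, 10 mM CaCl2, 0.15 M NaCl, 0.05% Brij for 20-30 min at 37 °C with varying inhibitor. The reaction was quenched with 50 mM EDTA and fluorescence read at ex 328/em 393 nm. Activity is expressed as % of uninhibited control, triplicates; IC50 from 4-parameter logistic fit.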

Collagenase 3 = Collagenase 3 (Homo sapiens, UniProt P45452); assay: In vitro inhibitory activity against matrix metalloprotease-13 (MMP-13)
Interstitial collagenase = molecular target: T2, Interstitial collagenase (Homo sapiens, UniProt P03956); assay: In vitro inhibitory activity against matrix metalloprotease-1 (MMP-1)
T2 sequence (P03956 whole entry): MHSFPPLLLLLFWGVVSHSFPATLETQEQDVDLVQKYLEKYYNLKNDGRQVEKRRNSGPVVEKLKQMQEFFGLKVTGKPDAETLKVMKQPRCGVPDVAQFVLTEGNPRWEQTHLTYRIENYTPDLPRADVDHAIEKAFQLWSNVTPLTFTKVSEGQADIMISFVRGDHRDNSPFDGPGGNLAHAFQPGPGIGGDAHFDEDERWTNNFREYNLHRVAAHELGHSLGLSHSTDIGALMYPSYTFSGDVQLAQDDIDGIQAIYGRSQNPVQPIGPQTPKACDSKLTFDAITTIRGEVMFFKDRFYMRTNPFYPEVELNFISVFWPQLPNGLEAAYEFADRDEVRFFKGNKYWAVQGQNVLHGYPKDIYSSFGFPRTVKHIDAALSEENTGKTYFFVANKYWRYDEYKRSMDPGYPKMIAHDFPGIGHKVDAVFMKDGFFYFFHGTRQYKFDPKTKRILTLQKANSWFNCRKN

[1] = molecular target: Matrix metalloproteinase-9 (Homo sapiens, UniProt P14780); assay: In vitro inhibitory activity against matrix metalloprotease-9 (MMP-9)
Stromelysin-1 = Stromelysin-1 (Homo sapiens, UniProt P08254); assay: In vitro inhibitory activity against matrix metalloprotease-3 (MMP-3)
Stromelysin-1, sequence (P08254 whole entry): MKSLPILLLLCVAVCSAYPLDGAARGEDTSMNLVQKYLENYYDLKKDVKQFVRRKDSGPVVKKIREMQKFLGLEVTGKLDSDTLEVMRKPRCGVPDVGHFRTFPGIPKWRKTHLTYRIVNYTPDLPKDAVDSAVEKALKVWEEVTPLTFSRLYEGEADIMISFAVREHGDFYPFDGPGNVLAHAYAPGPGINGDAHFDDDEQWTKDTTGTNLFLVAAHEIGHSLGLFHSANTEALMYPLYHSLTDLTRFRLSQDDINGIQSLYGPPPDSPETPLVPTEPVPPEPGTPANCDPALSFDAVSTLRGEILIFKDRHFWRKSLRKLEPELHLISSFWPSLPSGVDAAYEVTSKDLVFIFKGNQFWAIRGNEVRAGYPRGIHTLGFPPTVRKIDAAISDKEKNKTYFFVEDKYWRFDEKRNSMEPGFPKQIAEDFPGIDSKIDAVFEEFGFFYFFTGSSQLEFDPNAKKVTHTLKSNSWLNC

Matrix metalloproteinase-9, sequence (P14780 whole entry): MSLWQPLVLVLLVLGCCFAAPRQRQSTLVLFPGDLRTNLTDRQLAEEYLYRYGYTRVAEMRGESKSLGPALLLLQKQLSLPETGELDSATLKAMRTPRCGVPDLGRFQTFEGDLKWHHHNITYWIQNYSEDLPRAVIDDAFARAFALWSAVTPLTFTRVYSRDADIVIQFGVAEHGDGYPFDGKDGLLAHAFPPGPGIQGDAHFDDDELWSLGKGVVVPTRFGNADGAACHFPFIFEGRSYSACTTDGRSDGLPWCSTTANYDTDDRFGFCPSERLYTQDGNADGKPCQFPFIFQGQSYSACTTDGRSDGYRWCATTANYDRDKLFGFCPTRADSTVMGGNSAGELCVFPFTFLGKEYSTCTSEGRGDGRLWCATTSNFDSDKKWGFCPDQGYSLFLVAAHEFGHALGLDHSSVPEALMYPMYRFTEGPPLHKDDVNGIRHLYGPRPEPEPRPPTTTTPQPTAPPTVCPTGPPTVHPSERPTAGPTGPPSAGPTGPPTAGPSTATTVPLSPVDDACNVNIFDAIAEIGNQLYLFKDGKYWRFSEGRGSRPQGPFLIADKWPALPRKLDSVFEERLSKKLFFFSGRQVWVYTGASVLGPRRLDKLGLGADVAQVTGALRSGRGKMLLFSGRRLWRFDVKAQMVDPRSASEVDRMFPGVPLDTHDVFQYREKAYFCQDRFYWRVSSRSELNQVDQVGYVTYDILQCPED

Compound	IC50 (Matrilysin)	IC50 (Collagenase 3)	IC50 (Interstitial collagenase)	IC50 [1]	IC50 (Stromelysin-1)
COc1ccc(S(=O)(=O)N2CCN(S(=O)(=O)c3ccc(OC)cc3)C(C(=O)NO)C2)cc1 (stereo unspecified)	1890 nM	1.3 nM	60 nM	1.2 nM	13 nM
COc1ccc(S(=O)(=O)N2CCN(C(=O)Nc3cccc(OC)c3)CC2C(=O)NO)cc1 (stereo unspecified)	1100 nM	2.8 nM	80 nM	4.1 nM	13 nM
COc1ccc(S(=O)(=O)N2CCN(C(=O)N3CCOCC3)CC2C(=O)NO)cc1 (stereo unspecified)	4350 nM	54 nM	228 nM	8.3 nM	124 nM
CCCN(CC1CC1)C(=O)N1CCN(S(=O)(=O)c2ccc(OC)cc2)C(C(=O)NO)C1 (stereo unspecified)	2090 nM	1.1 nM	–	–	65 nM
COc1ccc(S(=O)(=O)N2CCN(c3nc(-c4ccccc4)cs3)CC2C(=O)NO)cc1 (stereo unspecified)	3290 nM	–	325 nM	28 nM	11 nM
COc1ccc(S(=O)(=O)N2CCNCC2C(=O)NO)cc1 (stereo unspecified)	–	–	–	6.9 nM	–
COc1ccc(S(=O)(=O)N2CCN(C(=O)N3CCCCCC3)CC2C(=O)NO)cc1 (stereo unspecified)	2690 nM	2.9 nM	158 nM	–	54 nM
COc1ccc(S(=O)(=O)N2CCN(C(=O)NCCc3ccccc3)CC2C(=O)NO)cc1 (stereo unspecified)	824 nM	–	70 nM	3.6 nM	27 nM
CCCCCCN(C)C(=O)N1CCN(S(=O)(=O)c2ccc(Br)cc2)C(C(=O)NO)C1 (stereo unspecified)	1200 nM	4.5 nM	87 nM	13 nM	175 nM
COc1ccc(S(=O)(=O)N2CCN(C(=O)OCc3cccnc3)CC2C(=O)NO)cc1 (stereo unspecified)	502 nM	1 nM	18 nM	1.9 nM	8.9 nM
COc1ccc(S(=O)(=O)N2CCN(C(=O)c3ccco3)CC2C(=O)NO)cc1 (stereo unspecified)	642 nM	2.5 nM	25 nM	1.6 nM	7.5 nM
COc1ccc(S(=O)(=O)N2CCN(C(=S)NCc3ccccc3)CC2C(=O)NO)cc1 (stereo unspecified)	401 nM	–	68 nM	6.6 nM	41 nM
CCCCCCN(C)C(=O)N1CCN(S(=O)(=O)c2ccc(OC)cc2)C(C(=O)NO)C1 (stereo unspecified)	3240 nM	1.9 nM	71 nM	6 nM	4.3 nM
COCCN(CCOC)C(=O)N1CCN(S(=O)(=O)c2ccc(Br)cc2)C(C(=O)NO)C1 (stereo unspecified)	1130 nM	3.2 nM	49 nM	20 nM	385 nM
COc1ccc(S(=O)(=O)N2CCN(C(=O)N3CCN(C)CC3)CC2C(=O)NO)cc1 (stereo unspecified)	2690 nM	4.1 nM	354 nM	5 nM	114 nM
COc1ccc(S(=O)(=O)N2CCN(C(=O)c3ccno3)CC2C(=O)NO)cc1 (stereo unspecified)	–	–	62 nM	–	147 nM
CCCCCC(=O)N1CCN(S(=O)(=O)c2ccc(OC)cc2)C(C(=O)NO)C1 (stereo unspecified)	787 nM	–	115 nM	–	39 nM
COc1ccc(S(=O)(=O)N2CCN(C(=O)c3cccs3)CC2C(=O)NO)cc1 (stereo unspecified)	710 nM	1.9 nM	68 nM	1.3 nM	15 nM
COc1ccc(S(=O)(=O)N2CCN(C(=O)NCc3ccccc3)CC2C(=O)NO)cc1 (stereo unspecified)	416 nM	2.4 nM	99 nM	3.8 nM	17 nM
CCOCCCOC(=O)N1CCN(S(=O)(=O)c2ccc(OC)cc2)C(C(=O)NO)C1 (stereo unspecified)	483 nM	0.7 nM	22 nM	0.6 nM	5.3 nM

Compound	IC50 (Matrilysin)	IC50 (Collagenase 3)	IC50 (Interstitial collagenase)	IC50 [1]	IC50 (Stromelysin-1)
CCCCCCNC(=O)N1CCN(S(=O)(=O)c2ccc(OC)cc2)C(C(=O)NO)C1 (stereo unspecified)	497 nM	1.4 nM	30 nM	2.6 nM	28 nM
COc1ccc(S(=O)(=O)N2CCN(C(=O)[C@@H](O)C(C)C)CC2C(=O)NO)cc1 (stereo partly specified)	1690 nM	1 nM	227 nM	4.4 nM	60 nM
COc1ccc(S(=O)(=O)N2CCN(C(=O)C3CCCCC3)CC2C(=O)NO)cc1 (stereo unspecified)	2170 nM	1.5 nM	219 nM	1.8 nM	27 nM
COc1ccc(S(=O)(=O)N2CCN(S(C)(=O)=O)CC2C(=O)NO)cc1 (stereo unspecified)	483 nM	1 nM	8 nM	0.6 nM	3.5 nM
COc1ccc(S(=O)(=O)N2CCN(C(=O)OC(C)(C)C)CC2C(=O)NO)cc1 (stereo unspecified)	1460 nM	–	81 nM	2.3 nM	60 nM
COc1ccc(S(=O)(=O)N2CCN(C(=O)c3snnc3C)CC2C(=O)NO)cc1 (stereo unspecified)	6090 nM	21 nM	1060 nM	17 nM	173 nM
CCCCCCN1CCN(S(=O)(=O)c2ccc(OC)cc2)C(C(=O)NO)C1 (stereo unspecified)	15700 nM	4.2 nM	996 nM	17 nM	71 nM
COc1ccc(S(=O)(=O)N2CCN(C(=O)N(C)Cc3ccccc3)CC2C(=O)NO)cc1 (stereo unspecified)	–	1.8 nM	322 nM	–	38 nM
COc1ccc(S(=O)(=O)N2CCN(C(C)=O)CC2C(=O)NO)cc1 (stereo unspecified)	821 nM	1 nM	73 nM	1.8 nM	18 nM
COc1ccc(S(=O)(=O)N2CCN(C(=O)COc3ccccc3)CC2C(=O)NO)cc1 (stereo unspecified)	908 nM	–	92 nM	3 nM	9.5 nM
COc1ccc(S(=O)(=O)N2CCN(C(=O)c3c(-c4ccccc4)noc3C)CC2C(=O)NO)cc1 (stereo unspecified)	22100 nM	27 nM	1320 nM	22 nM	410 nM
COc1ccc(S(=O)(=O)N2CCN(C)CC2C(=O)NO)cc1 (stereo unspecified)	10000 nM	21 nM	–	25 nM	269 nM
COc1ccc(S(=O)(=O)N2CCN(Cc3ccccc3)CC2C(=O)NO)cc1 (stereo unspecified)	14000 nM	8 nM	324 nM	7.6 nM	75 nM
COc1ccc(S(=O)(=O)N2CCN(C(=O)c3cccnc3)CC2C(=O)NO)cc1 (stereo unspecified)	27700 nM	57 nM	994 nM	32 nM	184 nM
COc1ccc(S(=O)(=O)N2CCN(S(=O)(=O)c3sc(N)nc3C)CC2C(=O)NO)cc1 (stereo unspecified)	1280 nM	2 nM	31 nM	2.1 nM	2.5 nM
COc1ccc(S(=O)(=O)N2CCN(S(=O)(=O)c3c(C)noc3C)CC2C(=O)NO)cc1 (stereo unspecified)	1020 nM	1.3 nM	54 nM	2.4 nM	3.2 nM
COc1ccc(S(=O)(=O)N2CCN(C(=O)c3ccc(-c4ccccc4)cc3)CC2C(=O)NO)cc1 (stereo unspecified)	931 nM	0.9 nM	43 nM	–	23 nM
COc1ccc(S(=O)(=O)N2CCN(C(=O)OCc3ccccc3)CC2C(=O)NO)cc1 (stereo unspecified)	232 nM	1.3 nM	24 nM	1.9 nM	–
COc1ccc(S(=O)(=O)N2CCN(C(=O)c3ccccc3)CC2C(=O)NO)cc1 (stereo unspecified)	1520 nM	–	81 nM	–	66 nM
COc1ccc(S(=O)(=O)N2CCN(C(N)=O)CC2C(=O)NO)cc1 (stereo unspecified)	537 nM	3.6 nM	115 nM	2.3 nM	20 nM
